Published values pooled from the literature.
Each line is one published result; the experiments were not run side by side.
Target: MAP/microtubule affinity-regulating kinase 4 (MARK4, Homo sapiens, UniProt Q96L34)
One construct used (Q96L34 1-752): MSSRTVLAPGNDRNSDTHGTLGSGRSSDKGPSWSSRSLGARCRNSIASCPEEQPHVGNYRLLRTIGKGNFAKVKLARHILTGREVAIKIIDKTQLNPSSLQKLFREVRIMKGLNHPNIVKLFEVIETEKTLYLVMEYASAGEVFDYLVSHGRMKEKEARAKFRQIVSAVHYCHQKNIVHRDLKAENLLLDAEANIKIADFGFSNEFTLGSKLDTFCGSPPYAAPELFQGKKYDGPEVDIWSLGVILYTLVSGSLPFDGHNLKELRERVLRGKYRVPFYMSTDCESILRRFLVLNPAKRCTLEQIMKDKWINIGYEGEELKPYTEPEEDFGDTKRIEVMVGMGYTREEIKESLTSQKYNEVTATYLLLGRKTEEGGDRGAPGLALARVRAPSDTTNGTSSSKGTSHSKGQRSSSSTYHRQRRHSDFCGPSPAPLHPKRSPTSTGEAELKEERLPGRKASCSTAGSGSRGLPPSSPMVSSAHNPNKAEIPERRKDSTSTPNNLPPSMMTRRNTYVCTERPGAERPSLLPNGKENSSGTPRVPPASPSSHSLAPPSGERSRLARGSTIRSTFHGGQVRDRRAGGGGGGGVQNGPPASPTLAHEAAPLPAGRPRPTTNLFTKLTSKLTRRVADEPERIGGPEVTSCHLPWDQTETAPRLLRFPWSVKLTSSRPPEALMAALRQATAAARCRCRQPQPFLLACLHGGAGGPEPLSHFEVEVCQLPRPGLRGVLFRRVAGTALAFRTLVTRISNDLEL

SMILES | observed | method | tested at | remaining binding [%]
O=C(NCC1CCOCC1)c1n[nH]cc1NC(=O)c1c(F)cccc1F | binding | competition with immobilised ligand | 1 µM | 98
CC1CCCN1c1nccc(-c2cnn3ncccc23)n1 (centres unmarked) | binding | – | 1 µM | 98
COc1ncc2cc3ccccc3nc2c1C#N | cell-free assay | competition with immobilised ligand | 5 µM | 64
CN(c1nccc(-c2cnn3ncccc23)n1)C1CC1 | binding | – | 1 µM | 76
CNC(=O)[C@@H]1CC[C@@H](n2c(-c3ccc4cnccc4c3)nc3ccc(C(=O)NCc4cccc(C(N)=O)c4)cc32)C1 | binding | competition with immobilised ligand | 1 µM | 98
Cc1cnn2ncc(-c3ccnc(N(C)C)n3)c2c1 | binding | – | 1 µM | 91
CCCOc1ccc([C@H]2[C@H](C(=O)O)[C@@H](c3ccc4c(c3)OCO4)CN2CC(=O)Nc2c(CC)cccc2CC)cc1 | cell-free assay | competition with immobilised ligand | 1 µM | 97
CN(C)c1ncc(F)c(-c2cnn3ncccc23)n1 | binding | – | 1 µM | 100
COc1cc(-c2cn(C3CCc4ccccc4N(CC(F)(F)F)C3=O)nn2)ccc1-n1ccc(C)n1 (centres unmarked) | cell-free assay | competition with immobilised ligand | 1 µM | 100
O=C(NCCCN1CCOCC1)c1ccc(Nc2nccc(-c3cc4ccccc4s3)n2)cc1 | binding | competition with immobilised ligand | 1 µM | 60
F[C@@H]1CCN(c2nccc(-c3cnn4ncccc34)n2)C1 | binding | – | 1 µM | 100
FC(F)(F)c1ccc2c(c1)nc(-c1cccnc1)n2C1CC1 | cell-free assay | competition with immobilised ligand | 1 µM | 100
O=C(NCCCN1CCOCC1)c1ccc(Nc2ncc(Cl)c(-c3ccc(Cl)s3)n2)cc1 | binding | competition with immobilised ligand | 1 µM | 24
FC(F)(F)Oc1cccc(-c2cnc3ccc(-c4ccncc4)nn23)c1 | cell-free assay | competition with immobilised ligand | 5 µM | 80
CC(=O)c1c(NS(C)(=O)=O)c2cc(-c3ccc(Cl)cc3)c(-c3ccc(Cl)cc3Cl)nc2n(C)c1=O | cell-free assay | competition with immobilised ligand | 1 µM | 100
CCN1CCN(Cc2ccc(C(=O)Nc3ccc(C)c(Oc4ccc5c(c4)CC(=O)N5)c3)cc2C(F)(F)F)CC1 | binding | competition with immobilised ligand | 1 µM | 88
Cc1c(NC(=O)c2cc(C(N)=O)nc3cc(F)ccc23)c(C(F)(F)F)nn1Cc1ccc(C(C)(C)C)cc1 | cell-free assay | competition with immobilised ligand | 1 µM | 97
COc1ccnn2ncc(-c3ccnc(N(C)C)n3)c12 | binding | – | 1 µM | 100
Cc1cnc(Nc2ccc(C(=O)N3CCC(N4CCCC4)CC3)cc2)nc1-c1cc2ccccc2s1 | binding | competition with immobilised ligand | 1 µM | 35
CC(=O)Nc1c(C(C)=O)c(=O)n(C)c2nc(-c3ccc(Cl)cc3Cl)c(-c3ccc(Cl)cc3)cc12 | cell-free assay | competition with immobilised ligand | 1 µM | 100
